From ChEMBL document CHEMBL4004834, “Transition State-Based Sialyltransferase Inhibitors: Mimicking Oxocarbenium Ion by Simple Amide” (J Med Chem, 2017) come the findings set out here.

Molecules are shown by their SMILES.

Test [1] concerns the target T1, Beta-galactoside alpha-2,6-sialyltransferase 1 (Homo sapiens) (UniProt P15907).
T1 sequence (whole entry): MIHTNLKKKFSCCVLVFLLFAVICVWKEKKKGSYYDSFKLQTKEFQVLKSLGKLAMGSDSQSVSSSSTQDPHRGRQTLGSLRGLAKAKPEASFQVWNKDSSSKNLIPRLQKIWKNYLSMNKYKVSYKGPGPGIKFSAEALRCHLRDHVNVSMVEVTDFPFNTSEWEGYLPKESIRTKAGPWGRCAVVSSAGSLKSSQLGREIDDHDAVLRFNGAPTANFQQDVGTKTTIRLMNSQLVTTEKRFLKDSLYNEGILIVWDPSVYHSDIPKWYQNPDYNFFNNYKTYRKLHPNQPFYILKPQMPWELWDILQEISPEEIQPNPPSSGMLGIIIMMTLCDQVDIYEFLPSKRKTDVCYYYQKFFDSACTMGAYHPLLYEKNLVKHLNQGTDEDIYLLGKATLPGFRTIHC
Briefly: Inhibition of recombinant human ST6Gal-1 (44 to 406 residues) assessed as ratio of CMP-Neu5Ac Km to compound Ki […] by UV/RP-HPLC method.

The target in test [2] is T1, Beta-galactoside alpha-2,6-sialyltransferase 1 (Homo sapiens). Briefly: Inhibition of recombinant human N-terminal His-tagged ST6Gal-1 (44 to 406 residues) at 1 uM using CMP-Neu5Ac as substrate […] by UV/RP-HPLC method. The gist of the method:
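hST6Gal-I (aa 44-406), 80 ng per reaction, in pH 6.5 Mes buffer with 2 mM MnCl2 and 0.5% Triton X-100. Inhibitor at 1 µM with CMP-Neu5Ac (250 µM stock) and p-nitrophenyl LacNAc acceptor (5 mM stock), 37 °C, 30 min. Quenched by water and 95 °C for 2 min. Product read by RP-HPLC at 300 nm; donor consumption kept below 15%. Duplicates averaged.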

Test [3] concerns the target T2, Beta-galactoside alpha-2,6-sialyltransferase 1 (Homo sapiens, UniProt P15907).
T2 sequence (P15907 whole entry): T1 sequence (whole entry)
Briefly: Inhibition of recombinant human N-terminal His-tagged ST6Gal-1 (44 to 406 residues) using CMP-Neu5Ac as substrate […] by UV/RP-HPLC method.

As usually defined, the inhibition is the share of the control response that was lost under treatment. As a reminder, the Ki is the equilibrium dissociation constant of an inhibitor or competing ligand from its target. Turning to `Nc1ccn([C@@H]2O[C@H](COP(=O)(O)O[C@@H](c3cccc(Oc4ccccc4)c3)P(=O)(O)O)[C@@H](O)[C@H]2O)c(=O)n1`, the Ratio in test [1] stood at 2190. Further, in test [2], the inhibition turned out to be 87.6%. For the same molecule, the inhibition constant (Ki) in test [3] came to 19 nM. Consider `Nc1ccn([C@@H]2O[C@H](COP(=O)(O)OC(C3CCCC3)P(=O)(O)O)[C@@H](O)[C@H]2O)c(=O)n1` (some centres undefined), for which, in test [1], the Ratio turned out to be 7.1.

For the molecule `CC(=O)N[C@H]1[C@H](Oc2ccccc2)OC(C(OP(=O)(O)OC[C@H]2O[C@@H](n3ccc(N)nc3=O)[C@H](O)[C@@H]2O)P(=O)(O)O)=C[C@@H]1O` (stereo in doubt; 1-h) [listing 1 of 2 here], in test [3], the inhibition constant Ki is 29 nM.

Turning to `CC(=O)N[C@H]1[C@H](Oc2ccccc2)OC(C(OP(=O)(O)OC[C@H]2O[C@@H](n3ccc(N)nc3=O)[C@H](O)[C@@H]2O)P(=O)(O)O)=C[C@@H]1O` (stereo in doubt; 1-h) [listing 2 of 2 here], the Ratio in test [1] came out at 1580. As for `CC(=O)N[C@H]1[C@H](Oc2ccccc2)OC(C(OP(=O)(O)OC[C@H]2O[C@@H](n3ccc(N)nc3=O)[C@H](O)[C@@H]2O)P(=O)(O)O)=C[C@@H]1O` (stereo in doubt; 1-l) [listing 1 of 2 here], the inhibitory constant (Ki) in test [3] was determined as 690 nM. As for `CC(=O)N[C@H]1[C@H](Oc2ccccc2)OC(C(OP(=O)(O)OC[C@H]2O[C@@H](n3ccc(N)nc3=O)[C@H](O)[C@@H]2O)P(=O)(O)O)=C[C@@H]1O` (stereo in doubt; 1-l) [listing 2 of 2 here], in test [1], the Ratio was 67. For the molecule `Nc1ccn([C@@H]2O[C@H](COP(=O)(O)OC(c3ccccc3)P(=O)(O)O)[C@@H](O)[C@H]2O)c(=O)n1` (stereo in doubt; 2h) [listing 1 of 2 here], in test [3], the Ki was 200 nM. For `Nc1ccn([C@@H]2O[C@H](COP(=O)(O)OC(c3ccccc3)P(=O)(O)O)[C@@H](O)[C@H]2O)c(=O)n1` (stereo in doubt; 2h) [listing 2 of 2 here], in test [1], the Ratio came to 230.

Regarding `Nc1ccn([C@@H]2O[C@H](COP(=O)(O)OC(c3ccccc3)P(=O)(O)O)[C@@H](O)[C@H]2O)c(=O)n1` (stereo in doubt; 2l) [listing 1 of 2 here], the Ki in test [3] was 1000 nM. As for `Nc1ccn([C@@H]2O[C@H](COP(=O)(O)OC(c3ccccc3)P(=O)(O)O)[C@@H](O)[C@H]2O)c(=O)n1` (stereo in doubt; 2l) [listing 2 of 2 here], the Ratio in test [1] was 46. Consider `CC(=O)NC[C@@H]1CCC(OP(=O)(O)OC[C@H]2O[C@@H](n3ccc(N)nc3=O)[C@H](O)[C@@H]2O)(P(=O)(O)O)[C@H]1OCc1ccccc1` (stereo in doubt; 4-h), for which, in test [1], the Ratio is 1490. Still for that read-out and setting: in the case of `CC(=O)NC[C@@H]1CCC(OP(=O)(O)OC[C@H]2O[C@@H](n3ccc(N)nc3=O)[C@H](O)[C@@H]2O)(P(=O)(O)O)[C@H]1OCc1ccccc1` (stereo in doubt; 4-l) it was 87. With `Nc1ccn([C@@H]2O[C@H](COP(=O)(O)OC(CNC(=O)c3ccccc3)P(=O)(O)O)[C@@H](O)[C@H]2O)c(=O)n1` (stereo in doubt; 5a-l) [listing 1 of 2 here], in test [3], the Ki came to 174 nM. Turning to `Nc1ccn([C@@H]2O[C@H](COP(=O)(O)OC(CNC(=O)c3ccccc3)P(=O)(O)O)[C@@H](O)[C@H]2O)c(=O)n1` (stereo in doubt; 5a-l) [listing 2 of 2 here], the Ratio in test [1] was 239. In test [2], the inhibition was 61.7%. In the case of `Nc1ccn([C@@H]2O[C@H](COP(=O)(O)OC(CNC(=O)c3ccccc3)P(=O)(O)O)[C@@H](O)[C@H]2O)c(=O)n1` (stereo in doubt; 5a-s) [listing 1 of 2 here], the Ki in test [3] was found to be 16 nM. Turning to `Nc1ccn([C@@H]2O[C@H](COP(=O)(O)OC(CNC(=O)c3ccccc3)P(=O)(O)O)[C@@H](O)[C@H]2O)c(=O)n1` (stereo in doubt; 5a-s) [listing 2 of 2 here], the Ratio in test [1] came to 2600. Moreover, the inhibition in test [2] came out at 88.9%. Turning to `Nc1ccn([C@@H]2O[C@H](COP(=O)(O)OC(C(=O)Nc3ccccc3)P(=O)(O)O)[C@@H](O)[C@H]2O)c(=O)n1` (stereo in doubt; 5b-l) [listing 1 of 2 here], in test [3], the inhibition constant (Ki) is 122 nM. On to `Nc1ccn([C@@H]2O[C@H](COP(=O)(O)OC(C(=O)Nc3ccccc3)P(=O)(O)O)[C@@H](O)[C@H]2O)c(=O)n1` (stereo in doubt; 5b-l) [listing 2 of 2 here], for which the Ratio in test [1] was 341. The inhibition in test [2] is 67.7%.

For the molecule `Nc1ccn([C@@H]2O[C@H](COP(=O)(O)OC(C(=O)Nc3ccccc3)P(=O)(O)O)[C@@H](O)[C@H]2O)c(=O)n1` (stereo in doubt; 5b-s) [listing 1 of 2 here], the Ki in test [3] amounted to 106 nM. In the case of `Nc1ccn([C@@H]2O[C@H](COP(=O)(O)OC(C(=O)Nc3ccccc3)P(=O)(O)O)[C@@H](O)[C@H]2O)c(=O)n1` (stereo in doubt; 5b-s) [listing 2 of 2 here], the Ratio in test [1] worked out at 393. In addition, the inhibition in test [2] is 69.7%. Regarding `Nc1ccn([C@@H]2O[C@H](COP(=O)(O)OC(C(=O)N3CCCC3)P(=O)(O)O)[C@@H](O)[C@H]2O)c(=O)n1` (stereo in doubt; 5c-S) [listing 1 of 2 here], the Ki in test [3] is 60 nM. `Nc1ccn([C@@H]2O[C@H](COP(=O)(O)OC(C(=O)N3CCCC3)P(=O)(O)O)[C@@H](O)[C@H]2O)c(=O)n1` (stereo in doubt; 5c-S) [listing 2 of 2 here]: the Ratio in test [1] was 694. Further, the inhibition in test [2] turned out to be 77%.

As for `Nc1ccn([C@@H]2O[C@H](COP(=O)(O)OC(C(=O)N3CCCC3)P(=O)(O)O)[C@@H](O)[C@H]2O)c(=O)n1` (stereo in doubt; 5c-l) [listing 1 of 2 here], the Ki in test [3] was found to be 165 nM. On to `Nc1ccn([C@@H]2O[C@H](COP(=O)(O)OC(C(=O)N3CCCC3)P(=O)(O)O)[C@@H](O)[C@H]2O)c(=O)n1` (stereo in doubt; 5c-l) [listing 2 of 2 here], for which the Ratio in test [1] stood at 252. Moreover, the inhibition in test [2] is 65.7%. `Nc1ccn([C@@H]2O[C@H](COP(=O)(O)OC(C(=O)N3CCCCC3)P(=O)(O)O)[C@@H](O)[C@H]2O)c(=O)n1` (stereo in doubt; 5d-l) [listing 1 of 2 here]: in test [3], the inhibitory constant (Ki) came out at 45 nM.

For `Nc1ccn([C@@H]2O[C@H](COP(=O)(O)OC(C(=O)N3CCCCC3)P(=O)(O)O)[C@@H](O)[C@H]2O)c(=O)n1` (stereo in doubt; 5d-l) [listing 2 of 2 here], the Ratio in test [1] was found to be 925. In addition, in test [2], the inhibition was 80.3%. Take `Nc1ccn([C@@H]2O[C@H](COP(=O)(O)OC(C(=O)N3CCCCC3)P(=O)(O)O)[C@@H](O)[C@H]2O)c(=O)n1` (stereo in doubt; 5d-s) [listing 1 of 2 here]: the inhibition constant Ki in test [3] was 20 nM. As for `Nc1ccn([C@@H]2O[C@H](COP(=O)(O)OC(C(=O)N3CCCCC3)P(=O)(O)O)[C@@H](O)[C@H]2O)c(=O)n1` (stereo in doubt; 5d-s) [listing 2 of 2 here], the Ratio in test [1] was 2080. Moreover, the inhibition in test [2] is 86.3%.

With `Nc1ccn([C@@H]2O[C@H](COP(=O)(O)OC(CN3C(=O)CCC3=O)P(=O)(O)O)[C@@H](O)[C@H]2O)c(=O)n1` (stereo in doubt; 5e-l), the inhibition in test [2] came out at 15.1%. For `Nc1ccn([C@@H]2O[C@H](COP(=O)(O)OC(CN3C(=O)CCC3=O)P(=O)(O)O)[C@@H](O)[C@H]2O)c(=O)n1` (stereo in doubt; 5e-s) [listing 1 of 2 here], the Ki in test [3] came out at 224 nM. With `Nc1ccn([C@@H]2O[C@H](COP(=O)(O)OC(CN3C(=O)CCC3=O)P(=O)(O)O)[C@@H](O)[C@H]2O)c(=O)n1` (stereo in doubt; 5e-s) [listing 2 of 2 here], the Ratio in test [1] amounted to 186. For the same molecule, in test [2], the inhibition was determined as 58.8%.

For the molecule `Nc1ccn([C@@H]2O[C@H](COP(=O)(O)OC(CN3C(=O)c4ccccc4C3=O)P(=O)(O)O)[C@@H](O)[C@H]2O)c(=O)n1` (stereo in doubt; 5f-l), in test [2], the inhibition was 14.3%. Turning to `Nc1ccn([C@@H]2O[C@H](COP(=O)(O)OC(CN3C(=O)c4ccccc4C3=O)P(=O)(O)O)[C@@H](O)[C@H]2O)c(=O)n1` (stereo in doubt; 5f-s), in test [2], the inhibition turned out to be 34.5%.
